Activity calls are given as the source filed them. The rule behind the calls is not given here.
Columns and labels:
[1] = system: A549; assay: Cell cycle arrest in human A549 cells assessed as accumulation at G2 phase at 10 uM after 24 hrs by propidium iodide staining based flow cytometry (reference value: 14.1%); assay type: functional
[2] = system: SK-OV-3; assay: Growth inhibition of cisplatin sensitive human SKOV3 cells after 48 hrs by MTT assay; assay type: functional, cell-based; conditions: SK-OV-3, 48 h
How it was run: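 MTT growth inhibition in the paired ovarian lines, cisplatin-sensitive SK-OV-3 and cisplatin-resistant SK-OV-3/CDDP. IC50 given as mean ± S.D. of three separate experiments, each in triplicate.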

[3] = system: A549; assay: Induction of apoptosis in human A549 cells assessed as necrotic apoptotic cells at 10 uM after 24 hrs by annexin V-FITC/propidium iodide staining-based flow cytometry analysis (reference value: 0.520%); assay type: functional
How it was run: (§1)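 A549 cells treated at 5, 10 and 20 µM for 24 h, then harvested and stained with Annexin V-FITC and PI. Flow cytometry quadrants: Q1 necrotic, Q2 late apoptotic/necrotic, Q3 early apoptotic, Q4 living. Performed three times.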

[4] = system: A549; assay: Induction of apoptosis in human A549 cells assessed as late apoptotic cells at 5 uM after 24 hrs by annexin V-FITC/propidium iodide staining-based flow cytometry analysis (reference value: 2.20%); assay type: functional; how it was run: as §1
[5] = system: A549; assay: Induction of apoptosis in human A549 cells assessed as hyper condensed nuclei at 5 to 20 uM after 24 hrs by Hoechst […] staining based fluorescence microscopic method; assay type: functional, cell-based
How it was run: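 After 24 h exposure at 5, 10 and 20 µM, A549 cells harvested and stained with Hoechst 33258. Nuclear morphology, including brightly stained hypercondensed nuclei, inspected against untreated control. Three experiments.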

[6] = system: L02; assay: Antiproliferative activity against human HL-7702 cells after 48 hrs by MTT assay; assay type: functional, cell-based; conditions: L02, 48 h
How it was run: (§2)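 MTT read-out of antiproliferative activity across cancer lines HepG-2, NCI-H460, MGC-803, A549 and MG-63 and normal liver line HL-7702. IC50 given as mean ± S.D. of three separate experiments, each run in triplicate.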

[7] = Selectivity ratio of IC50 for cisplatin-resistant human SKOV3/DDP cells to IC50 for cisplatin sensitive human SKOV3 cells; assay type: functional
How it was run: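 IC50 determined in resistant SK-OV-3/CDDP cells divided by IC50 in parental SK-OV-3 cells. Each IC50 by MTT, three separate experiments each in triplicate.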

[8] = system: A549; assay: Induction of apoptosis in human A549 cells assessed as early apoptotic cells at 10 uM after 24 hrs by annexin V-FITC/propidium iodide staining-based flow cytometry analysis (reference value: 1.28%); assay type: functional; how it was run: as §1
[9] = system: A549; assay: Induction of apoptosis in human A549 cells assessed as necrotic apoptotic cells at 5 uM after 24 hrs by annexin V-FITC/propidium iodide staining-based flow cytometry analysis (reference value: 0.520%); assay type: functional; how it was run: as §1
[10] = system: HepG2; assay: Antiproliferative activity against human HepG2 cells after 48 hrs by MTT assay; assay type: functional, cell-based; conditions: HepG2, 48 h; how it was run: as §2
[11] = system: A549; assay: Induction of apoptosis in human A549 cells assessed as late apoptotic cells at 20 uM after 24 hrs by annexin V-FITC/propidium iodide staining-based flow cytometry analysis (reference value: 2.20%); assay type: functional; how it was run: as §1

Question: With `CCOP(=O)(OCC)C(Nc1ccc(CC(=O)NCCCCNC(=O)[C@@]2(C)CC[C@]3(C)CC[C@]4(C)C(=CC(=O)[C@@H]5[C@@]6(C)CC[C@H](OC(C)=O)C(C)(C)[C@@H]6CC[C@]54C)[C@@H]3C2)cc1)c1ccc(F)cc1` (stereo partly specified) as the compound, how does the Activity [1] read?
Answer: The Activity was 9.9%.

Question: And the IC50 [2]?
Answer: Its IC50 is 9.75 µM.

Question: What about the Activity [3] of the same compound?
Answer: Its Activity is 0.386%.

Question: What about the Activity [4] of the same compound?
Answer: The Activity was 11.6%.

Question: And the Activity [5]?
Answer: Its Activity is “Active”.

Question: What about the IC50 [6] of the same compound?
Answer: Its IC50 is greater than 50 µM.

Question: And the “Ratio IC50” value [7]?
Answer: The value was 0.92.

Question: And the Activity [8]?
Answer: The Activity was 19.1%.

Question: And the Activity [9]?
Answer: Its Activity is 0.09%.

Question: And the IC50 [10]?
Answer: The IC50 was 9.11 µM.

Question: What about the Activity [11] of the same compound?
Answer: Its Activity is 39.7%.

Reference: ChEMBL document CHEMBL4382268, “Glycyrrhetinic acid derivatives containing aminophosphonate ester species as multidrug resistance reversers that block the NF-κB pathway and cell proliferation” (Bioorg Med Chem Lett, 2018)
